Reference: ChEMBL document CHEMBL1152410, “Cytotoxic pentacyclic triterpenoids from Combretum sundaicum and Lantana camara as inhibitors of Bcl-xL/BakBH3 domain peptide interaction” (J Nat Prod, 2009)

Columns and labels:
KB = assay: Cytotoxicity against human KB cells; format: functional, cell-based
Procedure, shortened: (§1)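 Cell growth-inhibition assay run by a previously published procedure, with Taxotere as the reference compound.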

HCT-116 = assay: Cytotoxicity against human HCT116 cells; format: functional, cell-based; procedure, shortened: as §1
MCF7 = assay: Cytotoxicity against human MCF7 cells; format: functional, cell-based; procedure, shortened: as §1
Bcl-2-like protein 1 = Bcl-2-like protein 1 (Homo sapiens, UniProt Q07817); assay: Binding affinity to Bcl-xL by fluorescein-labeled Bak-BH3 peptide competition binding assay
Sequence of Bcl-2-like protein 1 (Q07817 whole entry): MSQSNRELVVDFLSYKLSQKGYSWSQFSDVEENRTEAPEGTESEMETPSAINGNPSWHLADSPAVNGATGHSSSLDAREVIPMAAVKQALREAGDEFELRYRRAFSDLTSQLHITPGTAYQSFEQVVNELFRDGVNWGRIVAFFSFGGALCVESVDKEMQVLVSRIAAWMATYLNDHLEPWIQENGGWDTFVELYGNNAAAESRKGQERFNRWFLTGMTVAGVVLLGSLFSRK
Procedure, shortened: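 Fluorescence polarization displacement: test compound competes with fluorescein-labeled Bak BH3-domain peptide for binding to Bcl-xL. Ki is derived as the dissociation constant at equilibrium against this reference ligand. Unlabeled Bak(BH3) peptide and a substituted terphenyl derivative serve as positive controls. Runs are done in duplicate.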

L1210 = assay: Cytotoxicity against mouse L1210 cells; format: functional, cell-based; procedure, shortened: as §1

CC(=O)OC[C@]1(C)[C@@H](OC(C)=O)C[C@H](O)[C@]2(C)[C@H]3CC=C4[C@H]5C[C@](C)(C(=O)O)CC[C@]5(C)CC[C@@]4(C)[C@]3(C)CC[C@@H]12
IC50 (KB): 5.4 µM
IC50 (HCT-116): 4.7 µM
IC50 (MCF7): 6 µM
Ki (Bcl-2-like protein 1): 17.8 µM

CC(=O)OC[C@]1(C)[C@@H](OC(C)=O)C[C@H](O[C@@H]2O[C@@H](C)[C@H](O)[C@@H](O)[C@H]2O)[C@]2(C)[C@H]3CC=C4[C@H]5C[C@](C)(C(=O)O)CC[C@]5(C)CC[C@@]4(C)[C@]3(C)CC[C@@H]12
IC50 (KB): 8.2 µM
IC50 (HCT-116): 8 µM
IC50 (MCF7): 10.5 µM
Ki (Bcl-2-like protein 1): 7.2 µM

COC(=O)[C@]1(C)CC[C@]2(C)CC[C@]3(C)C(=CC[C@@H]4[C@@]5(C)[C@@H](O[C@@H]6O[C@@H](C)[C@H](O)[C@@H](O)[C@H]6O)C[C@H](OC(C)=O)[C@@](C)(COC(C)=O)[C@@H]5CC[C@]43C)[C@H]2C1
IC50 (KB): 0.9 µM
IC50 (HCT-116): 0.3 µM
IC50 (MCF7): 0.6 µM
Ki (Bcl-2-like protein 1): > 100 µM

COC(=O)[C@]1(C)CC[C@]2(C)CC[C@]3(C)C(=CC[C@@H]4[C@@]5(C)[C@@H](O)C[C@H](O)[C@@](C)(COC(C)=O)[C@@H]5CC[C@]43C)[C@H]2C1
IC50 (KB): 2.9 µM
IC50 (HCT-116): 1.7 µM
IC50 (MCF7): 4.6 µM
Ki (Bcl-2-like protein 1): > 100 µM

CC(=O)O[C@@]12CO[C@@H]1C[C@H](O)[C@@]1(C)C(=O)[C@H](O)C3=C(C)[C@@H](OC(=O)[C@H](O)[C@@H](NC(=O)OC(C)(C)C)c4ccccc4)C[C@@](O)([C@@H](OC(=O)c4ccccc4)[C@H]21)C3(C)C [DOCETAXEL]
IC50 (KB): 0.00015 µM
IC50 (HCT-116): 0.0012 µM
IC50 (MCF7): 0.0007 µM

CC(C)=CC(=O)O[C@@H]1CC(C)(C)C[C@@H]2C3=CC[C@@H]4[C@@]5(C)CCC(=O)C(C)(C)[C@@H]5CC[C@@]4(C)[C@]3(C)CC[C@]21C(=O)O [LANTADENE B]
IC50 (KB): 25.3 µM
IC50 (HCT-116): 11.4 µM
IC50 (MCF7): 44 µM
IC50 (L1210): 16.1 µM
Ki (Bcl-2-like protein 1): > 100 µM

C/C=C(/C)C(=O)O[C@@H]1CC(C)(C)C[C@H]2C3=CC[C@@H]4[C@@]5(C)CCC(=O)C(C)(C)[C@@H]5CC[C@@]4(C)[C@]3(C)CC[C@@]12C(=O)O [LANTADENE A]
IC50 (KB): 15.8 µM
IC50 (HCT-116): 41.8 µM
IC50 (MCF7): 44.7 µM
IC50 (L1210): 16.3 µM
Ki (Bcl-2-like protein 1): > 100 µM

CC(C)=CC(=O)O[C@@H]1CC(C)(C)C[C@@H]2C3=CC[C@@H]4[C@@]5(C)CCC(=O)[C@](C)(CO)[C@@H]5CC[C@@]4(C)[C@]3(C)CC[C@]21C(=O)O
IC50 (KB): 35.5 µM
IC50 (HCT-116): 11.4 µM
IC50 (MCF7): 42.5 µM
IC50 (L1210): 12.3 µM
Ki (Bcl-2-like protein 1): 5.3 µM

C/C=C(/C)C(=O)O[C@@H]1CC(C)(C)C[C@@H]2C3=CC[C@@H]4[C@@]5(C)CCC(=O)[C@](C)(CO)[C@@H]5CC[C@@]4(C)[C@]3(C)CC[C@]21C(=O)O [ICTEROGENIN]
IC50 (KB): 15 µM
IC50 (HCT-116): 5.8 µM
IC50 (MCF7): 11.3 µM
IC50 (L1210): 6.8 µM
Ki (Bcl-2-like protein 1): 7.6 µM

COC(=O)[C@]1(C)CC[C@]2(C)CC[C@]3(C)C(=CC[C@@H]4[C@@]5(C)[C@@H](O[C@@H]6O[C@@H](C)[C@H](O)[C@@H](O)[C@H]6O)C[C@H](O)[C@@](C)(COC(C)=O)[C@@H]5CC[C@]43C)[C@H]2C1
IC50 (KB): 0.7 µM
IC50 (HCT-116): 0.4 µM
IC50 (MCF7): 0.5 µM
Ki (Bcl-2-like protein 1): > 100 µM
